Test results published in ChEMBL document CHEMBL4024792, “(N-Hydroxycarbonylbenylamino)quinolines as Selective Histone Deacetylase 6 Inhibitors Suppress Growth of Multiple Myeloma in Vitro and in Vivo” (J Med Chem, 2018).
Values belong to the compound of their own block, whether it stands above or below them. Calls of active or inactive are those of the source. No cut-off for these calls is given here.

Key:
[1] = molecular target: T1, Protein deacetylase HDAC6 (Homo sapiens, UniProt Q9UBN7); test: Inhibition of full length recombinant human N-terminal GST-tagged HDAC6 expressed in baculovirus infected insect cells using RHK-K(Ac)-AMC as substrate after 90 mins by fluorescence assay
T1 sequence (Q9UBN7 whole entry): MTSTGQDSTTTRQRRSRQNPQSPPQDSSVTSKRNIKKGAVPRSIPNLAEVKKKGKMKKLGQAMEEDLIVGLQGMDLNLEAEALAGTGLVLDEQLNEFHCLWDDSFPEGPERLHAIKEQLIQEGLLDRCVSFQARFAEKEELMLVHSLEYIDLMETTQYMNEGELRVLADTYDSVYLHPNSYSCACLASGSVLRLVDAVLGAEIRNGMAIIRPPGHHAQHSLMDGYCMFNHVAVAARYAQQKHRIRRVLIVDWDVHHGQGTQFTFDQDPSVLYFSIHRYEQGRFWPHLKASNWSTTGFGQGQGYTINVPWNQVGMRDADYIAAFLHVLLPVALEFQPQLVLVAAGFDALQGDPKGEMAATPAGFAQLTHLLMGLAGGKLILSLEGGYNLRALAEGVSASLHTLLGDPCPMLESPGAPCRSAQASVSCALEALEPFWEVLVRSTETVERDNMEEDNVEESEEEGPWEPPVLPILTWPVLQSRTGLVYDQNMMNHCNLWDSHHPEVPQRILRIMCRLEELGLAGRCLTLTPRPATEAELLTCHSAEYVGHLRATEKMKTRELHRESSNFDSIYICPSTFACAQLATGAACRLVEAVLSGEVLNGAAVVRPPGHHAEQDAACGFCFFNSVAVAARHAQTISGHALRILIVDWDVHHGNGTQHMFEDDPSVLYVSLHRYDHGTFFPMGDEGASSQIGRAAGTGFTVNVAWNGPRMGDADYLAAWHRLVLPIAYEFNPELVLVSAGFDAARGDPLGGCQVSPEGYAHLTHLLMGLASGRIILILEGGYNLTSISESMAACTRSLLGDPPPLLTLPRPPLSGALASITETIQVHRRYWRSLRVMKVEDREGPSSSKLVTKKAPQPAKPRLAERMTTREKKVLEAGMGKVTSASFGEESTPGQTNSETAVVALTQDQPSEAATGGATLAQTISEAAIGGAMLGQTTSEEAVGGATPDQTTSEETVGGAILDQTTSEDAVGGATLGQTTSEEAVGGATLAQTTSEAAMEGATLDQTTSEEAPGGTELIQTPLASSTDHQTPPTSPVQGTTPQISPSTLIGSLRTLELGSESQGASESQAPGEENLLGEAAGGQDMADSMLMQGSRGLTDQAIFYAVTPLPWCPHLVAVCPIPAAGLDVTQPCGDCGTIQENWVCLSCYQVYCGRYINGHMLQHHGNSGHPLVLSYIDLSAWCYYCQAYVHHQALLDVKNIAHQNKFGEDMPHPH

U-266 [2] = test: Induction of apoptosis in human U266 cells at 2.5 nM after 24 hrs by Annexin V/propidium iodide staining based flow cytometry; assay type: functional, cell-based
U-266 [3] = test: Cell cycle arrest in human U266 cells assessed as accumulation at S phase at 2.5 nM after 24 hrs by propidium iodide staining based flow cytometry (reference value: 14.05%); assay type: functional
RPMI-8226 [4] = test: Induction of apoptosis in human RPMI8226 cells at 2.5 nM after 24 hrs by Annexin V/propidium iodide staining based flow cytometry; assay type: functional, cell-based
RPMI-8226 [5] = test: Cell cycle arrest in human RPMI8226 cells assessed as accumulation at S phase at 2.5 nM after 24 hrs by propidium iodide staining based flow cytometry (reference value: 19.53%); assay type: functional
U-266 [6] = test: Cell cycle arrest in human U266 cells assessed as accumulation at G2/M phase at 2.5 nM after 24 hrs by propidium iodide staining based flow cytometry (reference value: 35.13%); assay type: functional
RPMI-8226 [7] = test: Cell cycle arrest in human RPMI8226 cells assessed as accumulation at G0/G1 phase at 2.5 nM after 24 hrs by propidium iodide staining based flow cytometry (reference value: 44.67%); assay type: functional
Mus musculus = test: Toxicity in nude mouse xenografted with human RPMI8226 cells assessed as death at 1 mg/kg, iv or ip administered once in week for 35 days; assay type: organism-based; settings: in vivo, 840 h
Summary of the method: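 Male nude mice, eight weeks old, received 1 × 10^7 RPMI 8226 cells subcutaneously. At a mean tumour volume of 200 mm3 they were randomised into four groups (n = 8). Dosing was 1 mg/kg i.v./i.p. once weekly, with vehicle 0.5% EtOH/0.5% Cremophor in 5% dextran. Treatment-related deaths were recorded, and caliper measurements were taken every 3–4 days.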

U-266 [8] = test: Cell cycle arrest in human U266 cells assessed as accumulation at G0/G1 phase at 2.5 nM after 24 hrs by propidium iodide staining based flow cytometry (reference value: 40.29%); assay type: functional
NCI-H929 [9] = test: Cell cycle arrest in human NCI-H929 cells assessed as accumulation at G2/M phase at 2.5 nM after 24 hrs by propidium iodide staining based flow cytometry (reference value: 31.63%); assay type: functional
RPMI-8226 [10] = test: Cell cycle arrest in human RPMI8226 cells assessed as accumulation at sub-G1 phase at 2.5 nM after 24 hrs by propidium iodide staining based flow cytometry (reference value: 12.25%); assay type: functional
NCI-H929 [11] = test: Cell cycle arrest in human NCI-H929 cells assessed as accumulation at G0/G1 phase at 2.5 nM after 24 hrs by propidium iodide staining based flow cytometry (reference value: 49.39%); assay type: functional
NCI-H929 [12] = test: Cell cycle arrest in human NCI-H929 cells assessed as accumulation at S phase at 2.5 nM after 24 hrs by propidium iodide staining based flow cytometry (reference value: 13.5%); assay type: functional
RPMI-8226 [13] = test: Cell cycle arrest in human RPMI8226 cells assessed as accumulation at G2/M phase at 2.5 nM after 24 hrs by propidium iodide staining based flow cytometry (reference value: 23.94%); assay type: functional
NCI-H929 [14] = test: Cell cycle arrest in human NCI-H929 cells assessed as accumulation at sub-G1 phase at 2.5 nM after 24 hrs by propidium iodide staining based flow cytometry (reference value: 5.59%); assay type: functional
NCI-H929 [15] = test: Induction of apoptosis in human NCI-H929 cells at 2.5 nM after 24 hrs by Annexin V/propidium iodide staining based flow cytometry; assay type: functional, cell-based
RPMI-8226 [16] = test: Antitumor activity against human RPMI8226 cells xenografted in nude mouse assessed as tumor growth inhibition at 1 mg/kg, iv or ip administered once in week for 35 days relative to control; assay type: functional; settings: RPMI-8226, 840 h, read-out: TGI
Summary of the method: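 RPMI 8226 cells (1 × 10^7) implanted s.c. in eight-week-old male nude mice. At mean tumor volume 200 mm3, mice randomized into four groups (n = 8). Caliper measurement every 3–4 days, volume L×W²/2. %TGI computed from treated versus control volume changes relative to time 0.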

NCI-H929 [17] = test: Antiproliferative activity against human NCI-H929 cells after 48 hrs by SRB assay; assay type: functional; settings: NCI-H929, 48 h
Summary of the method: (§1)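 Cells were exposed to test compounds at the indicated concentrations for 48 h. They were then fixed with 10% trichloroacetic acid, stained 30 min with 0.4% SRB in 1% AcOH, and washed with 1% AcOH. Bound dye was solubilized in 10 mM Tris base and OD read at 510 nm. Lines cultured in RPMI 1640 with 20% FBS and penicillin/streptomycin, 37°C, 5% CO2.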

[18] = Antiproliferative activity against human HS5 cells after 48 hrs by SRB assay; assay type: cell-based; summary of the method: as §1
U-266 [19] = test: Antiproliferative activity against human U266 cells after 48 hrs by SRB assay; assay type: functional; settings: U-266, 48 h; summary of the method: as §1
RPMI-8226 [20] = test: Antiproliferative activity against human RPMI8226 cells after 48 hrs by SRB assay; assay type: functional; settings: RPMI-8226, 48 h; summary of the method: as §1
[21] = Apparent permeability from basolateral to apical side in human Caco2 cells at 10 uM after 2 hrs by LC-MS/MS analysis; assay type: ADME, cell-based; settings: Caco-2
Summary of the method: (§2)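 Caco-2 cells seeded at 8.4 × 10^4 cells/cm2 on polycarbonate inserts for 21 days. For A→B, donor was apical (HBSS/MES pH 6.5, 10 µM compound) and receiver basolateral (HBSS/HEPES pH 7.4). For B→A, donor was basolateral (HBSS/HEPES pH 7.4, 10 µM) and receiver apical (HBSS/MES pH 6.5). Incubated at 37 °C for 2 h. Receiver sampled at 30, 60, 90 and 120 min, donor at 0 and 120 min.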

[22] = Efflux ratio of apparent permeability from in human Caco2 cells at 10 uM after 2 hrs by LC-MS/MS analysis; assay type: ADME, cell-based; settings: Caco-2; summary of the method: as §2
[23] = Apparent permeability from apical to basolateral side in human Caco2 cells assessed as drug recovery at 10 uM after 2 hrs by LC-MS/MS analysis; assay type: ADME, cell-based; settings: Caco-2, read-out: Drug recovery; summary of the method: as §2
[24] = Apparent permeability from apical to basolateral side in human Caco2 cells at 10 uM after 2 hrs by LC-MS/MS analysis; assay type: ADME, cell-based; settings: Caco-2; summary of the method: as §2
[25] = Apparent permeability from basolateral to apical side in human Caco2 cells assessed as drug recovery at 10 uM after 2 hrs by LC-MS/MS analysis; assay type: ADME, cell-based; settings: Caco-2, read-out: Drug recovery; summary of the method: as §2

Compound: O=C(NO)c1ccc(CNc2cncc3ccccc23)cc1
IC50 [1]: 0.00231 µM

Compound: O=C(NO)c1ccc(CNc2cccc3cn[nH]c23)cc1
IC50 [1]: 0.00356 µM

Compound: CC(C)C[C@H](NC(=O)[C@H](Cc1ccccc1)NC(=O)c1cnccn1)B(O)O [BORTEZOMIB]
Activity (U-266 [2]): Active
Activity (U-266 [3]): 7.8%
Activity (RPMI-8226 [4]): Active
Activity (RPMI-8226 [5]): 15.19%
Activity (U-266 [6]): 32.22%
Activity (RPMI-8226 [7]): 42.97%
Activity (Mus musculus): Toxic
Activity (U-266 [8]): 32.66%
Activity (NCI-H929 [9]): 16.32%
Activity (RPMI-8226 [10]): 10.55%
Activity (NCI-H929 [11]): 29.87%
Activity (NCI-H929 [12]): 11.59%
Activity (RPMI-8226 [13]): 31.53%
Activity (NCI-H929 [14]): 42.44%
Activity (NCI-H929 [15]): Active
inhibition in vivo at 1 mg/kg (RPMI-8226 [16]): 70.1%

Compound: O=C(NO)c1cccc(CNc2cccc3cccnc23)c1
IC50 [1]: 1.13 µM

Compound: O=C(NO)c1ccc(Nc2cccc3cccnc23)cc1
IC50 [1]: 0.129 µM

Compound: O=C(CCCCCCNC(=O)c1cnc(N(c2ccccc2)c2ccccc2)nc1)NO [RICOLINOSTAT]
GI50 (NCI-H929 [17]): > 100 µM
GI50 at 48 h [18]: > 100 µM
GI50 (U-266 [19]): > 100 µM
GI50 (RPMI-8226 [20]): 6.4 µM

Compound: O=C(NO)c1ccc(CNc2cccc3c2CCCC3)cc1
IC50 [1]: 0.0253 µM

Compound: COC(=O)c1ccccc1-c1c2ccc(=N)cc-2oc2cc(N)ccc12.Cl [RHODAMINE123]
Papp B→A at 2 h, 10 µM [21]: 75.2 nm/s
efflux ratio at 2 h, 10 µM [22]: 6.5
recovery at 2 h, 10 µM [23]: 89.8%
Papp A→B at 2 h, 10 µM [24]: 11.6 nm/s
recovery at 2 h, 10 µM [25]: 93.9%

Compound: O=C(/C=C/c1ccc(CNc2cccc3cccnc23)cc1)NO
IC50 [1]: 0.0417 µM

Compound: O=C(/C=C/c1ccc(CNc2cccc3ncccc23)cc1)NO
IC50 [1]: 0.0253 µM

Compound: O=C(NO)c1ccc(CSc2cccc3cccnc23)cc1
IC50 [1]: 0.00948 µM

Compound: O=C(NO)c1ccc(C(=O)Nc2cccc3ncccc23)cc1
IC50 [1]: 0.525 µM

Compound: Cc1ccc2cccc(NCc3ccc(C(=O)NO)cc3)c2n1
IC50 [1]: 0.0114 µM

Compound: O=C(NO)c1ccc(CCc2cccc3cccnc23)cc1
IC50 [1]: 0.0417 µM

Compound: O=C(NO)c1ccc(C(=O)Nc2cccc3cccnc23)cc1
IC50 [1]: 0.265 µM

Compound: O=C(NO)c1ccc(CNc2cccc3c2CCC3)cc1
IC50 [1]: 0.0196 µM

Compound: O=C(NO)c1ccc(COc2cccc3cccnc23)cc1
IC50 [1]: 0.00283 µM

Second part, the compound after the results:

IC50 [1]: 0.00325 µM
Compound: O=C(NO)c1ccc(CNc2ccc3cccnc3c2)cc1

IC50 [1]: 0.00335 µM
Compound: O=C(NO)c1ccc(CNc2cccc3ccncc23)cc1

IC50 [1]: 0.0074 µM
Compound: O=C(NO)c1ccc(NCc2cccc3cccnc23)cc1

IC50 [1]: 0.00424 µM
Compound: O=C(NO)c1ccc(CNc2ccc3ccccc3n2)cc1

IC50 [1]: 0.0215 µM
Compound: O=C(NO)c1ccc(CNc2ccnc3ccccc23)cc1

IC50 [1]: 0.00589 µM
Compound: O=C(NO)c1ccc(CNc2cccc3nccnc23)cc1

IC50 [1]: 0.00233 µM
Compound: O=C(NO)c1ccc(CNc2cccc3cnccc23)cc1

IC50 [1]: 0.403 µM
Compound: O=C(NO)c1ccc(CNc2cnc3ccccc3c2)cc1

IC50 [1]: 0.00478 µM
Compound: O=C(NO)c1ccc(CNc2ccc3ncccc3c2)cc1
